Source: ChEMBL document CHEMBL1134633, “Synthesis and antiviral activity of novel 5-(1-cyanamido-2-haloethyl) and 5-(1-hydroxy(or methoxy)-2-azidoethyl) analogues of uracil nucleosides” (J Med Chem, 2001)

Columns and labels:
[1] = system: Human alphaherpesvirus 1; assay: Inhibition of plaque formation in monolayers of HSV-1 KOSSB(TK-) Vero cells by 50%; type: functional, organism-based; settings: Human alphaherpesvirus 1, Vero
Summary of the method: (§1)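 Vero cells in DMEM with 5% FBS, seeded 1 day ahead, infected with ~100 PFU/well (KOS, TK+; KOSSB, TK−) for 1 h at 37 °C. Inoculum replaced with drug dilutions in duplicate: first 25, 10, 5, 1 µg/mL (KOS) or 50, 25, 10, 1 µg/mL (KOSSB), then 1:2 series. After 48 h at 37 °C, methanol fixation and Giemsa staining. EC50 from plaque counts versus no-drug controls.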

[2] = system: Human alphaherpesvirus 1; assay: Inhibition of plaque formation in monolayers of HSV-1 E-377 Vero cells by 50%; type: functional, organism-based; settings: Human alphaherpesvirus 1, Vero
[3] = system: Human betaherpesvirus 5 (HCMV); assay: Inhibition of viral cytopathic effect in infected human foreskin fibroblast cell in monolayers of HCMV AD-169 by 50%
[4] = system: Human alphaherpesvirus 3; assay: Inhibition of viral cytopathic effect in infected human foreskin fibroblast cell in monolayers of VZV Ellen […] by 50%; type: functional, organism-based
[5] = system: Human alphaherpesvirus 2; assay: Inhibition of viral cytopathic effect in infected human foreskin fibroblast cell monolayers of HSV-2 MS […] by 50%; type: functional, organism-based
[6] = system: Human alphaherpesvirus 1; assay: Inhibition of plaque formation in monolayers of HSV-1 KOS Vero cells by 50%; type: functional, organism-based; settings: Human alphaherpesvirus 1, Vero; summary of the method: as §1
[7] = system: Human alphaherpesvirus 1; assay: Inhibition of plaque formation in monolayers of HSV-1 E-377(TK+) Vero cells by 50%; type: functional, organism-based; settings: Human alphaherpesvirus 1, Vero
[8] = system: Human alphaherpesvirus 1; assay: Inhibition of plaque formation in monolayers of HSV-1 KOS (TK+)Vero cells by 50%; type: functional, organism-based; settings: Human alphaherpesvirus 1, Vero; summary of the method: as §1
[9] = system: Human betaherpesvirus 5 (HCMV); assay: Inhibition of viral cytopathic effect in infected human foreskin fibroblast cell in monolayers of HCMV AD-169 by 50%; remark: listed apart in the source
[10] = system: Human alphaherpesvirus 1; assay: Inhibition of plaque formation in monolayers of HSV-1 KOS (TK+) Vero cells by 50%; type: functional, organism-based; settings: Human alphaherpesvirus 1, Vero; summary of the method: as §1
[11] = system: Human alphaherpesvirus 1; assay: Inhibition of plaque formation in monolayers of HSV-1 E-377 (TK+) Vero cells by 50%; type: functional, organism-based; settings: Human alphaherpesvirus 1, Vero

Compound	EC50 [1] [µM]	EC50 [2] [µM]	EC50 [3] [µM]	EC50 [4] [µM]	EC50 [5] [µM]	EC50 [6] [µM]	EC50 [7] [µM]	EC50 [8] [µM]	EC50 [9] [µM]	EC50 [10] [nM]	EC50 [11] [µM]
N#CNC(CBr)c1cn(C2O[C@H](CO)[C@@H](O)[C@@H]2O)c(=O)[nH]c1=O (stereo partly drawn)	> 125	> 256	> 256	32	> 256	62.5	–	–	–	–	–
N#CNC(CBr)c1cn([C@H]2C[C@H](O)[C@@H](CO)O2)c(=O)[nH]c1=O (stereo partly drawn)	> 133	–	> 266	20.7	87.7	–	42.5	6.6	–	–	–
CCc1cn([C@H]2C[C@H](O)[C@@H](CO)O2)c(=O)[nH]c1=O [EDOXUDINE]	> 780	42.9	–	32.7	58.5	19.5	–	–	> 390	–	–
O=c1[nH]c(=O)n([C@H]2C[C@H](O)[C@@H](CO)O2)cc1/C=C/Br [BRIVUDINE]	> 150	2.7	> 150	0.003	–	1.5	–	–	–	–	–
N#CNC(CI)c1cn([C@H]2C[C@H](O)[C@@H](CO)O2)c(=O)[nH]c1=O (stereo partly drawn)	15.3	–	> 236	14.6	77.8	–	–	–	–	1600	9.4
N#CNC(CI)c1cn(C2O[C@H](CO)[C@@H](O)[C@@H]2O)c(=O)[nH]c1=O (stereo partly drawn)	> 114	> 228	> 228	11.4	> 228	22.8	–	–	–	–	–
Nc1nc2c(ncn2COCCO)c(=O)[nH]1 [ACYCLOVIR]	178	4.4	–	–	6.2	2.2	–	–	–	–	–
Nc1nc2c(ncn2COC(CO)CO)c(=O)[nH]1 [GANCICLOVIR]	–	–	0.23	–	–	–	–	–	–	–	–
N#CNC(CCl)c1cn([C@H]2C[C@H](O)[C@@H](CO)O2)c(=O)[nH]c1=O (stereo partly drawn)	> 150	210	274	31.5	105	37.5	–	–	–	–	–
COC(CN=[N+]=[N-])c1cn([C@H]2C[C@H](O)[C@@H](CO)O2)c(=O)[nH]c1=O (stereo partly drawn)	> 150	> 300	> 300	> 300	> 300	> 75	–	–	–	–	–
[N-]=[N+]=NCC(O)c1cn([C@H]2C[C@H](O)[C@@H](CO)O2)c(=O)[nH]c1=O (stereo partly drawn)	> 161	> 322	> 322	> 322	> 322	> 80	–	–	–	–	–
